Measurements gathered from unrelated publications.
Lines come from different studies, so protocols differ.
Target: Myosin-IIIb (MYO3B, Homo sapiens, UniProt Q8WXR4)
Sequence (Q8WXR4 1-1341, as in one of the studies): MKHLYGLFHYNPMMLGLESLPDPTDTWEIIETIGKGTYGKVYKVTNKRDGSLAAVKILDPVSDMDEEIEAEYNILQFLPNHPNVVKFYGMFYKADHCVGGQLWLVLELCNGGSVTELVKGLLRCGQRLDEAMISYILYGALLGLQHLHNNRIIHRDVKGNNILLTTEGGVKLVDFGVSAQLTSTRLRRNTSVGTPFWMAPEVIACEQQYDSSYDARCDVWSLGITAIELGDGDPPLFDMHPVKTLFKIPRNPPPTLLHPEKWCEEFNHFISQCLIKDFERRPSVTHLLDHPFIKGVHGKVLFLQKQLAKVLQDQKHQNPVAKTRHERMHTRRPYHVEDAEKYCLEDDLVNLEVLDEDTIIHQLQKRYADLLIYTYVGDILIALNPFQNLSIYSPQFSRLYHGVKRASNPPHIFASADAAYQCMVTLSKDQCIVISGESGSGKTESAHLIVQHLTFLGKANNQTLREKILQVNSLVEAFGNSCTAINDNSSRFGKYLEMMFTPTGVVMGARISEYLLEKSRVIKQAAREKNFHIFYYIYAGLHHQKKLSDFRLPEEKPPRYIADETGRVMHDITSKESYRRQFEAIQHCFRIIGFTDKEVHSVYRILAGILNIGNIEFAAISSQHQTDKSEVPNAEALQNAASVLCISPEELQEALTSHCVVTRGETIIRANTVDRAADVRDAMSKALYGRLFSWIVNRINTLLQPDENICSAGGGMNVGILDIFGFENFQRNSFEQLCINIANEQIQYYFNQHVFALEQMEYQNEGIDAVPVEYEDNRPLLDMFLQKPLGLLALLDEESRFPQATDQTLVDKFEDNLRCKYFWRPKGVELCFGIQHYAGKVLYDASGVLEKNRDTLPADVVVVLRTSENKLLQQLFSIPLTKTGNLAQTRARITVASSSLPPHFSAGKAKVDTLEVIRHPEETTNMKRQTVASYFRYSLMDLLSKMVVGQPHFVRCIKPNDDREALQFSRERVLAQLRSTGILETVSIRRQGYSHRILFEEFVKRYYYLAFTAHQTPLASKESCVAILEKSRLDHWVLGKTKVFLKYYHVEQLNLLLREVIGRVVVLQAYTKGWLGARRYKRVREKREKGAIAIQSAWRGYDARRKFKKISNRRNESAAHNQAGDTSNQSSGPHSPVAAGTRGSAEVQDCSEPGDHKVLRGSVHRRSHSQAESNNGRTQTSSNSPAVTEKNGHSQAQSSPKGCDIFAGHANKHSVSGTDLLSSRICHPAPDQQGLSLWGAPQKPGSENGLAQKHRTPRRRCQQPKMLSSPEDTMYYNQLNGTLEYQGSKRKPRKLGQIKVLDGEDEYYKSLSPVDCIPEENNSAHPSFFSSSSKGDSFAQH

| SMILES | test | conditions | remaining binding |
| --- | --- | --- | --- |
| O=C(NCC1CCOCC1)c1n[nH]cc1NC(=O)c1c(F)cccc1F | binding, competition with immobilised ligand | 1 µM | 100% |
| C[C@@H](c1cccc(C#N)c1)n1cc(Cl)cc(C(N)=O)c1=N | binding, competition with immobilised ligand | 1 µM | 100% |
| Cc1cnc(Nc2ccc(C(=O)N3CCC(N4CCCC4)CC3)cc2)nc1-c1cc2ccccc2s1 | binding, competition with immobilised ligand | 1 µM | 100% |
| Cc1cnn2ncc(-c3ccnc(N(C)C)n3)c2c1 | binding | 1 µM | 80% |
| C[C@@H]1CN(c2cc(-c3n[nH]c4ccc(OC5(C)CC5)cc34)ncn2)C[C@H](C)O1 | cell-free assay, competition with immobilised ligand | 0.1 µM | 89% |
| COc1cnc(Nc2cccc(S(N)(=O)=O)c2)nc1N1CCN(c2ccccc2)CC1 | binding, competition with immobilised ligand | 1 µM | 100% |
| O=C(c1ccc(Nc2ncc(Cl)c(-c3ccc(Cl)s3)n2)cc1)N1CCC(N2CCCC2)CC1 | binding, competition with immobilised ligand | 1 µM | 100% |
| CC1CCCN1c1nccc(-c2cnn3ncccc23)n1 (stereo not drawn) | binding | 1 µM | 100% |
| Nc1ncc2c(n1)-c1c([nH]c3ccc(C#CC4CC4)cc13)CCCC2 | binding, competition with immobilised ligand | 1 µM | 75% |
| CNC(=O)[C@@H]1CC[C@@H](n2c(-c3ccc4cnccc4c3)nc3ccc(C(=O)NCc4cccc(C(N)=O)c4)cc32)C1 | binding, competition with immobilised ligand | 1 µM | 98% |
| N[C@H]1CCN(c2nccc(-c3cnn4ncccc34)n2)C1 | binding | 1 µM | 100% |
| CCN1CCN(Cc2ccc(C(=O)Nc3ccc(C)c(Oc4ccc5c(c4)CC(=O)N5)c3)cc2C(F)(F)F)CC1 | binding, competition with immobilised ligand | 1 µM | 100% |
| CCC(=O)N[C@@H]1CC[C@H](C(=O)N(C)c2ccc(-c3nc4ccccc4o3)cc2)C1 | cell-free assay, competition with immobilised ligand | 1 µM | 100% |
| C[C@@H]1CCN(c2nccc(-c3cnn4ncccc34)n2)C1 | binding | 1 µM | 100% |
| C=CC(=O)N1CCC(C(=O)NCC(=O)N2CCN(c3nc(-c4cnc(N)nc4C(F)F)nc(N4CCOCC4)n3)CC2)CC1 | binding, competition with immobilised ligand | 1 µM | 96% |
| C[C@H](c1ccc(F)cc1)N(Cc1cccc(C(=O)O)c1)C(=O)c1cnc2ccccc2c1 | binding, competition with immobilised ligand | 1 µM | 100% |
| O=C(c1ccc(Nc2nccc(-c3cc4ccccc4s3)n2)cc1)N1CCC(N2CCCC2)CC1 | binding, competition with immobilised ligand | 1 µM | 100% |
| CC1=C(C#N)C(c2ccc3c(c2)c(NC(=O)c2ccccc2C)nn3C)C(C#N)=C(C)N1 | binding, competition with immobilised ligand | 1 µM | 100% |
| CN(CCCC(F)(F)F)c1nccc(-c2cnn3ncccc23)n1 | binding | 1 µM | 92% |
| CS(=O)(=O)c1cc(C2(NC(=O)c3cncc4c3cnn4-c3ccc(F)cc3)CC2)ccn1 | cell-free assay, competition with immobilised ligand | 1 µM | 100% |
| CN(C)c1ncc(F)c(-c2cnn3ncccc23)n1 | binding | 1 µM | 100% |
